Published values gathered from unrelated publications.
Each line is one published result; the experiments were not run side by side.
Observed: cell growth or viability

| Structure (SMILES) | cell line | assay | setting | endpoint | value |
| --- | --- | --- | --- | --- | --- |
| COc1cc2c(cc1OS(N)(=O)=O)CCN(Cc1cccc(OC(C)C)c1)C2 | MDA-MB-231 | WST-1 | 96 h | GI50 | 4.65 µM |
| CNC(=O)c1ccc(N2C(=S)N(c3ccc(C#N)c(C(F)(F)F)c3)C(=O)C2(C)C)cc1F | CWR22Rv1 | MTT | – | GI50 | 15.1 µM |
| Fc1ccc(-c2nc3ccccc3[nH]2)cc1 | MDA-MB-231 | MTT | 48 h | IC50 | > 100 µM |
| COC(=O)CN=c1scc(-c2ccccc2)n1-c1ccccc1[N+](=O)[O-] | SiHa | MTT | – | IC50 | 6.78 µM |
| Cc1ccc2nc(-c3ccc(Cl)cc3)[nH]c2c1 | MDA-MB-231 | MTT | 48 h | IC50 | 27.1 µM |
| COc1cc(C)cc2oc(-c3ccc(N(C)C)cc3)cc(=O)c12 | HS27 | MTT | 24 h | IC50 | 141 µM |
| Clc1ccc(-c2nc3ccccc3[nH]2)cc1 | MDA-MB-231 | MTT | 48 h | IC50 | > 100 µM |
| COc1cccc2c1C(=O)c1c(O)c3c(c(O)c1C2=O)C[C@@](O)(C(=O)CO)C[C@@H]3O[C@H]1C[C@H](N)[C@H](O)[C@H](C)O1 | MDA-MB-231 | MTT | 50 µM, 24 h | viability | 11.8% |
| C[C@]12CC[C@H](O)CC1=CC[C@@H]1[C@@H]2CC[C@]2(C)C(n3cnc4ccccc43)=CC[C@@H]12 | CWR22Rv1 | MTT | – | GI50 | 3.8 µM |
| COc1cc(OC)c2c(=O)cc(-c3ccc(C(F)(F)F)cc3)oc2c1 | HS27 | MTT | 24 h | IC50 | > 200 µM |
| COc1ccc(CN2CCc3cc(OS(N)(=O)=O)c(OC)cc3C2)cc1OC | MDA-MB-231 | WST-1 | 96 h | GI50 | 3.15 µM |
| O=C1CCCCC1=C1Sc2nc3ccc(S(=O)(=O)N4CCCC4)cc3nc2S1 | MDA-MB-231 | MTT | 25 µM, 24 h | viability | 23.4% |
| c1cncc(-c2nc3ccccc3[nH]2)c1 | MDA-MB-231 | MTT | 48 h | IC50 | > 100 µM |
| COc1cc2c(cc1O)CCN(C(=O)c1cc(OC)c(OC)c(OC)c1)C2 | MDA-MB-231 | WST-1 | 96 h | GI50 | 0.733 µM |
| N#CC(C(=O)Nc1cccc(C(F)(F)F)c1)=C1Sc2nc3ccc(S(=O)(=O)N4CCCC4)cc3nc2S1 | MDA-MB-231 | MTT | 25 µM, 24 h | viability | 26.5% |
| CC#CC(=O)N1CC[C@@H](n2cc(-c3ccc(Oc4c(F)cccc4F)cc3)c3c(N)n[nH]c(=O)c32)C1 | OCI-Ly3 | ATP luminescence | 72 h | GI50 | 9.56 µM |
| COc1cccc(-c2nc3ccccc3[nH]2)c1 | MDA-MB-231 | MTT | 48 h | IC50 | 25.5 µM |
| COc1cc2c(cc1O)CCN(Cc1ccc(OC)c(OC)c1OC)C2 | MDA-MB-231 | WST-1 | 96 h | GI50 | > 100 µM |
| Cc1ccc2nc(-c3ccc(Cl)cc3Cl)[nH]c2c1 | MDA-MB-231 | MTT | 48 h | IC50 | 27.5 µM |
| COc1cc(OC)c(OC)cc1CN1CCc2cc(OS(N)(=O)=O)c(OC)cc2C1 | MDA-MB-231 | WST-1 | 96 h | GI50 | 0.491 µM |
| COc1ccc(-c2cc(=O)c3c(OC)cc(OC)cc3o2)cc1 | HS27 | MTT | 24 h | IC50 | > 200 µM |
| CCOC(=O)C(C(C)=O)=C1Sc2nc3ccc(S(=O)(=O)N4CCCC4)cc3nc2S1 | MDA-MB-231 | MTT | 25 µM, 24 h | viability | 13.8% |
| COc1cc2c(cc1O)CCN(Cc1cc(OC)c(OC)cc1OC)C2 | MDA-MB-231 | WST-1 | 96 h | GI50 | 4.1 µM |
| COc1cc(OC)c2c(=O)cc(-c3ccc(Br)cc3)oc2c1-c1c(OC)cc(OC)c2c(=O)cc(-c3ccc(Br)cc3)oc12 | HS27 | MTT | 24 h | IC50 | > 200 µM |
| Cc1ccc2nc(-c3ccc(Cl)c(Cl)c3)n(Cc3ccccc3)c2c1 | MDA-MB-231 | MTT | – | IC50 | 83.2 µM |
| COc1cc(C)c(-c2c(C)cc(OC)c3c(=O)cc(-c4cccc(Br)c4)oc23)c2oc(-c3cccc(Br)c3)cc(=O)c12 | HS27 | MTT | 24 h | IC50 | > 200 µM |
| C=CCn1c(-c2ccc(Cl)cc2)nc2ccc(C)cc21 | MDA-MB-231 | MTT | – | IC50 | 30.1 µM |
| COc1cc(C)cc2oc(-c3ccccc3Br)cc(=O)c12 | HS27 | MTT | 24 h | IC50 | 130 µM |
| COc1cc(OC)c(CN2CCc3cc(O)c(OC)cc3C2)c(OC)c1 | MDA-MB-231 | WST-1 | 96 h | GI50 | > 100 µM |
